A3A deaminase = human APOBEC3A DNA deaminase inhibition. P31941. recombinant A3A, FAM/TAMRA ssDNA deamination fluorescence. inhibition, % at 20 µM. 330,000 tested, 0.41% active. AID 493011;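 active = at least 40% inhibition at 20 µM here, with at most 30% in a related deaminase screen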
CXCR6 block = blocks human CXCR6 beta-arrestin recruitment; AID 602244; 360,000 tested, 0.36% active; O00574; CHO-K1 PathHunter CXCR6 beta-arrestin, luminescence; inhibition, % at 20 µM; in the data active = inhibition above about 34%, passing the limit was not always enough;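 note: antagonist mode with CXCL16 agonist at 10 nM final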
Target sequence (O00574 whole entry, looked up): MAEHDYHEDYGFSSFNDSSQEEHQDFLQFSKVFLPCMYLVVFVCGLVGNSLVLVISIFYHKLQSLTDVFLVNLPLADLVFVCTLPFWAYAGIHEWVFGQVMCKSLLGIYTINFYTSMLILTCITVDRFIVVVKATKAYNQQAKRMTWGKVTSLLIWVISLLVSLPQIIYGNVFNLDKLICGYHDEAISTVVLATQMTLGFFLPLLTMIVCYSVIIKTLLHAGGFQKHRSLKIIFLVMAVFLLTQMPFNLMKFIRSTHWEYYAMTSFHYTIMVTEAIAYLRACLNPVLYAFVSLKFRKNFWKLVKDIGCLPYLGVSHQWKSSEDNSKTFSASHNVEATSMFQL
A3G deaminase = inhibitors of human APOBEC3G DNA deaminase; Q9HC16; recombinant A3G, ssDNA deamination FAM/TAMRA fluorescence; inhibition, % at 20 µM; 330,000 tested, 0.28% active;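 active = inhibition of at least 40% at 20 µM, with no more than 30% in the related APOBEC3A deaminase screen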
APJ ag = APJ receptor agonism. 330,000 tested, 0.11% active. CHO-K1 APJ PathHunter beta-arrestin, luminescence; 0% DMSO wells, 100% apelin. activation, % at 20 µM;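 active = activation more than six SD over the plate average, tested at 20 µM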
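Test system – PathHunter CHO-K1 APJ (AGTRL-1) beta-arrestin reporter cells · Input – 1000 cells/well · Compound – single test compound dose, 20 µM final, 1% DMSO · Times – compound stimulation 90 min at 25 °C, detection 60 min · Technique – beta-gal luminescence · Read-out basis – APJ–arrestin association signal · Control set – negative DMSO alone, positive Apelin-13 at 10 nM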
CCR6 antagonist = CCR6 (human) receptor antagonism | inhibition, % at 20 µM | CHO-K1 CCR6 PathHunter beta-arrestin, luminescence, CCL20-stimulated | AID 493098 | 340,000 tested, 0.49% active | P51684;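 active = compounds whose inhibition of the agonist-driven luminescence signal at 20 µM reaches about 50%, limit read from the data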;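 note: cells stimulated with CCL20 at 14 nM final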
APJ antag = APJ receptor antagonism. P35414. CHO-K1 APJ beta-arrestin complementation, luminescence. inhibition, % at 20 µM. 330,000 tested, 0.32% active;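 active = inhibition above about 40% at 20 µM, limit read from the data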;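 note: cells challenged with 10 nM apelin-13 agonist together with compound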
A3G conf = APOBEC3G (human) deaminase inhibition, confirmed; 890 tested, 72% active; AID 493152; shares compounds with A3G deaminase; recombinant A3G ssDNA deaminase, UDG/FAM-TAMRA fluorescence; inhibition, % at 20 µM;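 active = inhibition reaching a set limit in any replicate at 20 µM, the limit being 80% of the first screen's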
UDG A3G counter = inhibits E. coli UDG, flagging false APOBEC3G inhibitors | shares compounds with A3G deaminase | UDG counterscreen, FAM/TAMRA oligo fluorescence | inhibition, % at 20 µM | 710 tested, under 10 active;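 active = compounds giving 40% or more inhibition at 20 µM in any one of the three replicates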;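 note: inhibitors lower the FAM signal released by uracil excision and alkaline cleavage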
Hits are given with their value; i = inactive; nt = no result shown. The list is not random: actives were taken first. Their share in the collection is about 1.4%.

SMILES	A3A deaminase	CXCR6 block	A3G deaminase	APJ ag	CCR6 antagonist	APJ antag	A3G conf	UDG A3G counter
CCCCCCn1c(SCC(=O)OC)nc2c1c(=O)[nH]c(=O)n2C	i	i	45	i	i	i	68	i
CCOC(=O)c1cnc(Nc2nc3ccccc3o2)nc1CSc1ncccn1	i	nt	i	i	i	i	nt	nt
O=C(COc1ccccc1F)NC12CC3CC(CC(C3)C1)C2	i	i	i	i	i	i	nt	nt
CCOC(=O)N1CCN(C(=O)c2cc3cc(Cl)ccc3[nH]2)CC1	i	i	i	i	i	i	nt	nt
Cc1ccc(NC(=O)c2cc(C(C)(C)C)nn2Cc2ccccc2)cc1	i	i	i	i	i	i	nt	nt
Cc1nc2scc(-c3ccccc3)c2c(=O)n1N	i	i	i	i	i	i	nt	nt
CCS(=O)(=O)c1ccc2oc(Nc3ccc(C(C)C)cc3)nc2c1	i	i	68	i	i	i	78	i
Cc1ccc(C)c(NC(=S)N(Cc2ccc(Cl)cc2)Cc2ccc(C(=O)O)cc2)c1	i	i	i	i	i	i	nt	nt
O=S(=O)(c1ccccc1)N1CCN(S(=O)(=O)c2ccc(F)cc2)CC1	i	i	i	i	i	i	nt	nt
O=C(Nc1cc(S(=O)(=O)N2CCOCC2)ccc1N1CCCCC1)c1cc(-c2ccccn2)nc2ccccc12	i	i	53	i	i	i	58	i
C=CCn1c(-c2ccc([N+](=O)[O-])cc2)n[nH]c1=S	i	i	45	i	i	i	78	i
CC(C)Nc1nc(Cl)nc(Nc2ccccc2)n1	i	i	i	i	i	i	nt	nt
Cc1ccc(-n2sc3ccccc3c2=O)cc1S(=O)(=O)N1CCCCC1	i	i	74.9	i	54.8	i	72.5	nt
O=C1NCCN1CCN1C(=O)c2ccccc2NC1c1ccccc1 (stereo unspecified)	i	i	i	i	i	i	nt	nt
COCCCNC(=S)NNC(=S)Nc1ccc(F)cc1F	i	i	54.8	i	i	i	86.5	i
CCN(CC)C(=O)CSc1nc2c(sc(=S)n2-c2ccccc2)c(=O)n1-c1ccccc1OC	i	i	i	i	i	i	nt	nt
COc1ccc(CN2CCC(C)(Oc3ccc(C(C)=O)cc3)C2)c2ccccc12 (stereo unspecified)	nt	i	nt	nt	nt	nt	nt	nt
COc1ccc(OC)c(NC(=O)COC(=O)c2cc3c(s2)CCC3)c1	i	i	i	i	i	i	nt	nt
Cc1noc(C)c1S(=O)(=O)N1CCCC(C(=O)NCc2ccccn2)C1 (stereo unspecified)	i	i	49.0	i	i	i	i	nt
CCN(C(=O)COC(=O)C1CCN(S(=O)(=O)c2ccc(C)c(C)c2)CC1)C1CCCCC1	i	i	i	i	i	i	nt	nt
Cc1ccccc1-n1sc2cc(F)ccc2c1=O	i	i	75	i	i	i	81	i
Cc1ccc(NC(=O)C2CCN(c3nc(C)cc(C)n3)CC2)cc1	i	i	47.6	i	i	i	i	i
Cc1cccc2cc(COC(=O)c3ccccn3)c(=O)[nH]c12	i	i	40.4	i	i	i	i	i
COc1ccc2sc(C)[n+](C)c2c1	i	i	i	i	i	i	nt	nt
CCNc1nc(NCC)n2c(SCC(=O)Nc3ccc(CC)cc3)nnc2n1	i	i	49	i	i	i	47	i
CC1CCC2(CC1)NC(=S)N(C(C)(C)C)N2 (stereo unspecified)	i	i	51	i	i	i	24	i
CCn1c(C)cs/c1=N\S(=O)(=O)c1ccccc1	i	i	i	i	i	i	nt	nt
COc1ccccc1NS(=O)(=O)c1ccc(O)cc1	i	i	81	i	i	i	i	nt

Screening results from PubChem BioAssay.
